Assay [1] is described as follows: reducers of endogenous Her2 protein level, primary screen, SKBR3 breast tumor cells, AlphaScreen, ATP viability (AID 461;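 active means Her2 level under about 52% in both replicate screens, with viability over 70% of control, limit read from the data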;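 on Her2 level: lower value means less Her2 protein in the cells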;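 on viability: percent of carrier control wells set as 100% viability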). As to conditions: 18-24 h, measured here: SKBR3 viability, ATP luminescence, at 10 µM.
The target in assay [2] is Receptor tyrosine-protein kinase erbB-2 (Homo sapiens) (UniProt P04626). The description is as above. As to conditions: 18-24 h, at 10 µM, stronger effect = lower value.
Receptor tyrosine-protein kinase erbB-2 (Homo sapiens), sequence (P04626 whole entry, looked up): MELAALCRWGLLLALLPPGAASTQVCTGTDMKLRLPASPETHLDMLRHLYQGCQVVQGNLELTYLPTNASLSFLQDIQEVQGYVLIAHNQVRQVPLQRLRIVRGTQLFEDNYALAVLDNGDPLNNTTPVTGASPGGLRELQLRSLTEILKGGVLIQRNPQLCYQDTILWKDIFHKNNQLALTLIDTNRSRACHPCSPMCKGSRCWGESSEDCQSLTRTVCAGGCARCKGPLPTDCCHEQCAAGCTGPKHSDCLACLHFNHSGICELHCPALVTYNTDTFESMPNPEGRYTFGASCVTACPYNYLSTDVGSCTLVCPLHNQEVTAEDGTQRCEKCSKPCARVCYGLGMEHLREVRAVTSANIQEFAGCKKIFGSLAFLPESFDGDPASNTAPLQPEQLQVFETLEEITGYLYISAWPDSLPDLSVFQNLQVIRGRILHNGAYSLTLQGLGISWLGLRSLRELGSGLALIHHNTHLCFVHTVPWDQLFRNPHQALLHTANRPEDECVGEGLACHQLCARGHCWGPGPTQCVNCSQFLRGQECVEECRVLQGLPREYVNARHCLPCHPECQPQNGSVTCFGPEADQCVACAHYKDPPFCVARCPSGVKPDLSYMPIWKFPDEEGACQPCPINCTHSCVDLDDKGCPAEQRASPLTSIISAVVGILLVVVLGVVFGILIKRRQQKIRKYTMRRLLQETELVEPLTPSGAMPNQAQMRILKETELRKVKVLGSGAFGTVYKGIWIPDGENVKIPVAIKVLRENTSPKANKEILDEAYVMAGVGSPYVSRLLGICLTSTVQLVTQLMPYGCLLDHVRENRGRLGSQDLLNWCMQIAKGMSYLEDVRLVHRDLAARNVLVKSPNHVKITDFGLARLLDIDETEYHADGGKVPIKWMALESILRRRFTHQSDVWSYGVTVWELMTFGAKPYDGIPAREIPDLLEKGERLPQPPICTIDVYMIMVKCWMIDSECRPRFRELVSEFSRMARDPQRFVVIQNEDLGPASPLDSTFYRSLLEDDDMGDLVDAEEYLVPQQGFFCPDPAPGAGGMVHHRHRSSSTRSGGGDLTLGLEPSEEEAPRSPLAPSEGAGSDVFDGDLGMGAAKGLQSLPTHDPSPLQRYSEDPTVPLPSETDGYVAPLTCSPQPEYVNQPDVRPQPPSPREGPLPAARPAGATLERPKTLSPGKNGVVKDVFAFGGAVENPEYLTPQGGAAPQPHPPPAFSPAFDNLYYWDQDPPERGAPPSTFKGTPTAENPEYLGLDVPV
The nature of assay [3]: SK-BR-3 cell growth inhibitors, pilot screen, 24 h, human (AID 572).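 Further: compound exposure lasted between 18 and 24 h rather than exactly 24 h; 100% = carrier-treated control wells.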 As to conditions: SK-BR-3 viability, CellTiter-Glo luminescence, at 10 µM, stronger effect = lower value. Background: Cellular ATP, detected with luciferase, serves as a proxy for viable cell number.
A short description of assay [4]: HUVEC growth inhibition – cell-based, human, primary screen (AID 575;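 active means viability at or below 30% in both replicate assays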;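 further: 100% = median of untreated cell wells with 0.1% DMSO on each plate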). The following applies: HUVEC proliferation, CellTiter-Glo luminescence, 72 h; at 10 µM; stronger effect = lower value. In a few lines: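 Assay system: primary human umbilical vein endothelial cells / Buffer or medium: endothelial basal medium with 2% FBS plus growth supplements / Compound dosing: one dose, 10 µM final, 0.1% DMSO / Timing: 72 h treatment at 37 °C / Signal: CTG luminescence / Benchmarks: 32 DMSO-only cell-control wells (high), 32 MePR drug-control wells (low) per plate / Plate: collagen-coated 384-well format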

Assay [5] in a line: growth inhibitors of H69AR lung tumor, primary screen, human, duplicate replicates (AID 580;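 active means viability at or under a set limit in both replicates, limit being median viability minus 3 SD, cut at about 48% in these data, passing the limit was not always enough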;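 further: 100% = mean luminescence of untreated wells and 0% = no signal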). As to conditions: H69AR lung tumor cells viability, ATP luminescence, 72 h; at 10 µM; stronger effect = lower value.
Assay [6] is described as follows: reversal of MRP1-mediated doxorubicin resistance, pilot screen, H69AR cells, doxorubicin co-treatment (AID 601;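 active means viability loss from added drug above about 55%, and viability with drug at most 40%, in both replicates, limit read from the data, passing the limit was not always enough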). As to conditions: CellTiter-Glo, 72 h, at 10 µM; for differential viability (reversal): stronger effect = higher value.
A short description of assay [7]: 384-well plate pilot, post-Golgi transport modulator project, inhibition of yeast transport mutant growth (AID 636; in the data active means inhibition above about 31%). As to conditions: absorbance 615 nm, about 18 h, stronger effect = higher value.
Assay [8] in a line: growth suppression of yeast trafficking mutant, preliminary HTS, modulators of trafficking downstream of Golgi apparatus project, 1536-format plate, OD 615 nm (AID 637; in the data active means inhibition above about 30%). As to conditions: yeast transport mutant growth, absorbance 615 nm, 18 h; stronger effect = higher value.
The mark [9] stands for this setting: H69AR cells + 2 uM doxorubicin, measured here: viability with 2 uM doxorubicin, stronger effect = lower value.
The mark [10] stands for this setting: H69AR cells, compound alone cytotoxicity.

Activity calls are given as the source filed them.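 How the source made its calls, unless noted: active means viability at or below 10% of carrier control in both of two separate runs; inconclusive means viability at or below 10% in only one of the two runs; inactive means the rest.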

The viability is a read-out of living cells in per cent, often relative to untreated cells. As a reminder, the inhibition is the change of the read-out against control, counted positive when it falls. With `C/C=C/c1ccc(OCCn2cncn2)c(OC)c1`, the viability is 98.5% in assay [1]; 98.5% (inactive) in assay [3]; 95.6% (inactive) in assay [4]; 89.8% (inactive) in assay [5]; 88.7% in assay [6] (setting [9]); 89.8% in assay [6] (setting [10]). Also, the Her2 level in assay [2] was 126% (inactive). Further, the differential viability (reversal) in assay [6] (H69AR cells + 2 uM doxorubicin) was 1.09% (inactive). The inhibition was 0.14% (inactive) in assay [7] and 0.66% (inactive) in assay [8].
For `Cc1ccc(-c2nn3c(=O)c(C)nnc3s2)cc1`, the viability is 112% in assay [1]; 112% (inactive) in assay [3]; 112% (inactive) in assay [4]; 104% (inactive) in assay [5]; 90.9% in assay [6] (setting [9]); 104% in assay [6] (setting [10]). The Her2 level in assay [2] is 112% (inactive). The differential viability (reversal) in assay [6] (H69AR cells + 2 uM doxorubicin) is 12.8% (inactive). The inhibition is -2.97% (inactive) in assay [7] and -5% (inactive) in assay [8].
Consider `CCCCP(=O)(CCCC)c1ccccc1C(=O)O`, for which the viability in assay [1] is 110%; in assay [3], 110% (inactive); in assay [4], 90% (inactive); in assay [5] it was 107% (inactive); in assay [6] (setting [9]) it was 94.2%; in assay [6] (setting [10]), 107%. Besides, in assay [2], the Her2 level is 104% (inactive). The differential viability (reversal) in assay [6] (H69AR cells + 2 uM doxorubicin) was 12.9% (inactive). The inhibition is 1.82% (inactive) in assay [7] and -2.46% (inactive) in assay [8].
Regarding `CCS(=O)(=O)NCCc1cc2c(OC)ccc(OC)c2[nH]c1=O`, the viability in assay [1] was 95.5%; in assay [3], 95.5% (inactive); in assay [4], 106% (inactive); in assay [5], 98.8% (inactive); in assay [6] (setting [9]), 86.8%; in assay [6] (setting [10]) it was 98.8%. Moreover, in assay [2], the Her2 level was 88.5% (inactive). Besides, the differential viability (reversal) in assay [6] (H69AR cells + 2 uM doxorubicin) is 12.1% (inactive). Further, the figures for the inhibition in assay [7] and in assay [8] were -9.45% (inactive) and 0.48% (inactive), respectively.
With `O=C1CC(=O)N(Cc2cccs2)C(=O)N1`, the viability in assay [1] was 93.5%; in assay [3], 93.5% (inactive); in assay [4], 103% (inactive); in assay [5], 101% (inactive); in assay [6] (setting [9]) it was 94%; in assay [6] (setting [10]), 101%. For the same molecule, the Her2 level in assay [2] is 99% (inactive). Further, in assay [6] (H69AR cells + 2 uM doxorubicin), the differential viability (reversal) was 6.82% (inactive). In addition, the inhibition in assay [7] is -2.76% (inactive); in assay [8] it was -3.82% (inactive).
Take `COc1ccc(-c2cc3nc(C)c(CCC(=O)NCc4ccco4)c(C)n3n2)c(OC)c1`: the viability is 103% in assay [1]; 103% (inactive) in assay [3]; 92.1% (inactive) in assay [4]; 85.8% (inactive) in assay [5]; 88.4% in assay [6] (setting [9]); 85.8% in assay [6] (setting [10]). In addition, the Her2 level in assay [2] is 91% (inactive). In assay [6] (H69AR cells + 2 uM doxorubicin), the differential viability (reversal) was -2.58% (inactive). Besides, the inhibition in assay [7] is 0.53% (inactive); in assay [8], 6.91% (inactive).
`CC1CCN(CCCNC(=O)c2cn(C)c3ccc(S(=O)(=O)N4CCCC4)cc3c2=O)CC1`: the viability in assay [1] is 90.5%; in assay [3], 90.5% (inactive); in assay [4] it was 96.9% (inactive); in assay [5], 91% (inactive); in assay [6] (setting [9]) it was 88%; in assay [6] (setting [10]), 91%. The Her2 level in assay [2] was 80% (inactive). The differential viability (reversal) in assay [6] (H69AR cells + 2 uM doxorubicin) is 3.01% (inactive). Besides, the results for the inhibition in assay [7] and in assay [8] were -6.76% (inactive) and 1% (inactive), respectively.
As for `C[C@H](NC(=O)Nc1ccccc1F)C(=O)O`, the viability in assay [1] is 100%; in assay [3], 100% (inactive); in assay [4], 101% (inactive); in assay [5], 100% (inactive); in assay [6] (setting [9]), 115%; in assay [6] (setting [10]), 100%. The Her2 level in assay [2] is 96% (inactive). The differential viability (reversal) in assay [6] (H69AR cells + 2 uM doxorubicin) is -14.3% (inactive). For the same molecule, the inhibition in assay [7] is -3.42% (inactive); in assay [8] it was 4.43% (inactive).
Consider `O=C1C2CC=C(Cl)CC2C(=O)N1c1ncn[nH]1` (stereo not given), for which the viability in assay [1] is 86.5%; in assay [3], 86.5% (inactive); in assay [4] it was 106% (inactive); in assay [5] it was 103% (inactive); in assay [6] (setting [9]), 101%; in assay [6] (setting [10]), 103%. Further, the Her2 level in assay [2] is 96% (inactive). In addition, in assay [6] (H69AR cells + 2 uM doxorubicin), the differential viability (reversal) was 2.85% (inactive). Besides, the inhibition in assay [7] is 0.27% (inactive); in assay [8], -5.32% (inactive).
Take `CCOc1ncccc1C(=O)OCC(=O)Nc1ncc(C(F)(F)F)cc1Cl`: the viability is 99.5% in assay [1]; 99.5% (inactive) in assay [3]; 97.2% (inactive) in assay [4]; 93.8% (inactive) in assay [5]; 94.3% in assay [6] (setting [9]); 93.8% in assay [6] (setting [10]). Besides, the Her2 level in assay [2] is 95% (inactive). The differential viability (reversal) in assay [6] (H69AR cells + 2 uM doxorubicin) is -0.51% (inactive). The figures for the inhibition in assay [7] and in assay [8] were -1.58% (inactive) and 7.9% (inactive), respectively.
For `O=S(=O)(c1ccc2ccccc2c1)N(CC(O)CN1CCOCC1)c1ccccc1` (stereo not given), the viability was 87% in assay [1]; 87% (inactive) in assay [3]; 83.9% (inactive) in assay [4]; 100% (inactive) in assay [5]; 81% in assay [6] (setting [9]); 100% in assay [6] (setting [10]). The Her2 level in assay [2] was 75.5% (inactive). Besides, in assay [6] (H69AR cells + 2 uM doxorubicin), the differential viability (reversal) was 19% (inactive). The inhibition was -5.87% (inactive) in assay [7] and -1.13% (inactive) in assay [8].
In the case of `CCOC(=O)c1sc(N2C(=O)C(O)=C(C(=O)c3ccco3)C2c2ccccc2)nc1C` (stereo not given), the viability in assay [1] was 101%; in assay [3], 101% (inactive); in assay [4] it was 77.4% (inactive); in assay [5] it was 84.2% (inactive); in assay [6] (setting [9]) it was 82.9%; in assay [6] (setting [10]), 84.2%. In addition, in assay [2], the Her2 level is 83.5% (inactive). Further, the differential viability (reversal) in assay [6] (H69AR cells + 2 uM doxorubicin) is 1.33% (inactive). Further, the inhibition in assay [7] was -4.93% (inactive); in assay [8], 0.98% (inactive).
`O=C(c1ccc(Cl)c(Cl)c1)N1CCOCC1`: the viability is 102% in assay [1]; 102% (inactive) in assay [3]; 91.7% (inactive) in assay [4]; 92.3% (inactive) in assay [5]; 97.7% in assay [6] (setting [9]); 92.3% in assay [6] (setting [10]). For the same molecule, in assay [2], the Her2 level was 103% (inactive). For the same molecule, the differential viability (reversal) in assay [6] (H69AR cells + 2 uM doxorubicin) is -5.39% (inactive). Moreover, the inhibition was -0.66% (inactive) in assay [7] and -10.8% (inactive) in assay [8].
Consider `CCOC(=O)Cc1nn2c(=O)cc(C)nc2s1`, for which the viability was 116% in assay [1]; 116% (inactive) in assay [3]; 102% (inactive) in assay [4]; 102% (inactive) in assay [5]; 99.4% in assay [6] (setting [9]); 102% in assay [6] (setting [10]). Further, the Her2 level in assay [2] is 111% (inactive). Further, the differential viability (reversal) in assay [6] (H69AR cells + 2 uM doxorubicin) is 2.55% (inactive). The inhibition in assay [7] was -1.07% (inactive); in assay [8] it was 1.64% (inactive).
In the case of `C=CCNC(=O)c1cc(-c2ccccc2O)on1`, the viability in assay [1] is 97%; in assay [3], 97% (inactive); in assay [4] it was 99.1% (inactive); in assay [5], 86.7% (inactive); in assay [6] (setting [9]) it was 86.7%; in assay [6] (setting [10]), 86.7%. For the same molecule, in assay [2], the Her2 level was 82.5% (inactive). Moreover, the differential viability (reversal) in assay [6] (H69AR cells + 2 uM doxorubicin) was 0.065% (inactive). For the same molecule, the results for the inhibition in assay [7] and in assay [8] were 2.18% (inactive) and 4.17% (inactive), respectively.

These data come from PubChem BioAssay.
